Screening results from PubChem.
Shown are actives, neighbours in structure and some others; about 2.6% of the full set was active somewhere.
Casp6 inh: human caspase-6 inhibitors, primary screen, biochemical, VEID-R110 fluorescence, single point, set 2; P55212; actives 0.53% (n = 350,000); purified caspase-6, Z-VEID-R110 cleavage fluorescence; inhibition, % at 12.5 µM; AID 686996, 2013;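 active means mean inhibition across replicates at least about 35%, with every replicate also reaching that limit, limit read from the data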
FGF22 binding: binders of human FGF22 protein, primary screen, FGF22 synaptogenesis inhibitor project, biophysical, thermal shift, single point; Fibroblast growth factor 22 (Homo sapiens), Q9HCT0; recombinant FGF22 thermal shift, SYPRO orange fluorescence; percent of sucrose octasulfate shift, DMSO zero; activity (Tm shift, normalised), % at 9.99 µM; actives 1.5% (n = 340,000);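 active means mean Tm shift, scaled 0 neutral to 100 positive control, at about 1.3% or above, every replicate too, limit read from the data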
Target sequence (Q9HCT0 whole entry, looked up): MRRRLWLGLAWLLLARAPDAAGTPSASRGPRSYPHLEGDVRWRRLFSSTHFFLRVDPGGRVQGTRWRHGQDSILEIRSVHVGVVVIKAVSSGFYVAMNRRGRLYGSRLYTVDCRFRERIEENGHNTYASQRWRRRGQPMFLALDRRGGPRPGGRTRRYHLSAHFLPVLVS
NSD2 HMT inh: NSD2 histone methyltransferase inhibitors, primary screen, biochemical, AlphaScreen, single concentration, set 2; NSD2 peptide methylation, 120 min; inhibition, % at 12.5 µM; actives 0.54% (n = 310,000); in the data active means inhibition above about 50%
UCH37 inh: inhibitors of human UCH37 deubiquitinase, primary screen, biochemical, Ub-AMC cleavage, fluorescence | inhibition, % (test concentration not listed) | Ubiquitin carboxyl-terminal hydrolase isozyme L5 (Homo sapiens), Q9Y5K5 | purified proteasome/UCH37 | actives 0.33% (n = 330,000) | AID 588478, 2011;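 active means mean inhibition over replicate wells above about 20%, limit read from the data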
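assay system = human UCH37 enzyme supplied as purified proteasome complex | amount = proteasome at 0.15 nM in the dispensed enzyme solution | schedule = 30 min compound-proteasome preincubation then 25 min substrate reaction, room temperature | measured by = fluorescence, ex 355 nm, em 460 nm | benchmarks = no-proteasome wells (full inhibition) and compound-free wells (no inhibition)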
SIRT5 block: SIRT5 desuccinylase inhibitors, primary screen, biochemical, fluorescence imaging, single point, set 5; Purified SirT5, succinyl-peptide AMC, trypsin-coupled fluorescence; AID 652115, 2013; actives 1.1% (n = 330,000); inhibition, % at 15 µM; in the data active means inhibition above about 15%
Target sequence (Q9NXA8 whole entry, looked up): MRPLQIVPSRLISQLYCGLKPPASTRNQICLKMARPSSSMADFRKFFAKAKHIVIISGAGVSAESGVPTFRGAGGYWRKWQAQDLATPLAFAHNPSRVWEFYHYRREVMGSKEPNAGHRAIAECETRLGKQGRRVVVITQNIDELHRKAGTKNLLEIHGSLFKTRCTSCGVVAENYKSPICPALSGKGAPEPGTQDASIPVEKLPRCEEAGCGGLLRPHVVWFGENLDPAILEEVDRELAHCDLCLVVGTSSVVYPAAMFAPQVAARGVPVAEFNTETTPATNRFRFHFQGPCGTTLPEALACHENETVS
Alpha artifact: AlphaScreen signal interference with preloaded methylated product, dose response, artefact control for NSD2 inhibitor project, biochemical, cherry-picked samples; AlphaScreen artifact counterscreen, preloaded methylated H4 peptide; shares compounds with NSD2 HMT inh; actives 9.4% (n = 1,500); AID 1053174, 2014; AC35, µM (titrated, usually from 10 µM); call rule not given here
Large screens that a line does not name were inactive (follow-up assays come after a bar, where shown).

CCN(CC)CCNS(=O)(=O)c1ccc2c3c(cccc13)C(=O)N2	NSD2 HMT inh 54.9 | Alpha artifact inactive
Cc1ccc2cccc(NC3OC(=O)c4ccccc43)c2n1 (stereo not given)	NSD2 HMT inh 86.9 (no result: Casp6 inh, FGF22 binding, SIRT5 block) | Alpha artifact inactive
C[C@@H]1CCCCO[C@@H](CN(C)C(=O)c2ccccc2)[C@H](C)CN([C@H](C)CO)C(=O)c2cc(N(C)C)ccc2O1	none (no result: NSD2 HMT inh, UCH37 inh)
COc1cccc(/C=C2\N=C(SC)SC2=O)c1OC	NSD2 HMT inh 98.7 (no result: Casp6 inh, FGF22 binding, SIRT5 block) | Alpha artifact inactive
C/C=C/c1ccc2c(c1)O[C@@H](CN(C)C(=O)NC1CCCC1)[C@H](C)CN([C@@H](C)CO)S2(=O)=O	none (no result: NSD2 HMT inh, UCH37 inh)
CCOC(=O)C1=C(C)N=c2s/c(=C/c3cccc([N+](=O)[O-])c3O)c(=O)n2C1c1ccccc1 (stereo not given)	NSD2 HMT inh 63.1 (no result: UCH37 inh) | Alpha artifact 8.65µM
C[C@@H]1CCCCO[C@@H](CN(C)Cc2ccccc2)[C@H](C)CN([C@H](C)CO)C(=O)c2cc(NC(=O)CCC(F)(F)F)ccc2O1	none (no result: NSD2 HMT inh, UCH37 inh)
Nc1ccc(N=Nc2ccccc2O)c(N)c1	NSD2 HMT inh 54.2 | Alpha artifact inactive
O=C(O)/C(=C\c1ccc(Cl)cc1)c1ccc(S(=O)(=O)N2CCCC2)s1	none
CC1CN(Cc2cc(=O)n3ccsc3n2)CC(C)O1 (stereo not given)	NSD2 HMT inh 62.3 (no result: Casp6 inh, FGF22 binding, SIRT5 block) | Alpha artifact inactive
O=C(c1cc(-c2ccc(Cl)c(Cl)c2)on1)N1CCCCCC1	NSD2 HMT inh 81.5 | Alpha artifact inactive
CCN(CC)CCSc1nc2ccccc2c(=S)n1-c1ccccc1	NSD2 HMT inh 108.5 | Alpha artifact inactive
O=C(Nc1ccc(C(F)(F)F)cc1)N1C[C@@H]2N[C@H](C1)C2c1ccc(-c2cccnc2)cc1 (stereo not given in full)	none (no result: Casp6 inh, NSD2 HMT inh, UCH37 inh, SIRT5 block)
Cc1cccc(/C=N/NC(=O)C(C)Nc2cccc3ccccc23)n1 (stereo not given)	NSD2 HMT inh 103.5 (no result: Casp6 inh, FGF22 binding, UCH37 inh, SIRT5 block) | Alpha artifact inactive
CNS(=O)(=O)c1cccc(C(=O)NCC(c2cccs2)N(C)C)c1 (stereo not given)	none (no result: Casp6 inh, FGF22 binding, SIRT5 block)
Cc1ccc(S(=O)(=O)Nc2ccc3c(c2)C(=O)N([C@H](C)CO)C[C@@H](C)[C@@H](CN(C)S(=O)(=O)c2ccc(F)cc2)OCCCC[C@H](C)O3)cc1	none (no result: NSD2 HMT inh, UCH37 inh)
C[C@@H](NC(=O)[C@@H]1[C@@H](CO)[C@@H]2Cn3c(ccc(-c4ccncc4)c3=O)[C@@H]2N1C)c1ccccc1	none (no result: NSD2 HMT inh, UCH37 inh)
CNCc1ccccc1Sc1cccc(O)c1	NSD2 HMT inh 73.7 (no result: Casp6 inh, FGF22 binding, SIRT5 block) | Alpha artifact inactive
C[C@@H]1CCCCO[C@H](CN(C)C(=O)Nc2ccc(C(F)(F)F)cc2)[C@@H](C)CN([C@@H](C)CO)C(=O)c2cc(NC(=O)Cc3ccccc3)ccc2O1	none (no result: Casp6 inh, NSD2 HMT inh, UCH37 inh, SIRT5 block)
Cc1ccc(S(=O)(=O)Nc2ccc3c(c2)C(=O)N([C@H](C)CO)C[C@@H](C)[C@H](CN(C)S(=O)(=O)c2ccc(F)cc2)OCCCC[C@@H](C)O3)cc1	none (no result: NSD2 HMT inh, UCH37 inh)
Cc1[nH]ccc(=O)c1OCc1ccccc1	none (no result: Casp6 inh, FGF22 binding, NSD2 HMT inh, SIRT5 block)
O=C(NN=Cc1ccco1)c1cccc([N+](=O)[O-])c1	none (no result: Casp6 inh, FGF22 binding, NSD2 HMT inh, SIRT5 block)
O=C1/C(=C/c2ccc(O)c(O)c2)SC(=S)N1Nc1ccccc1	NSD2 HMT inh 88.1 (no result: Casp6 inh, FGF22 binding, SIRT5 block) | Alpha artifact 2.35µM
O=c1cc(OCc2ccccc2)cc[nH]1	NSD2 HMT inh 81.6 | Alpha artifact inactive
O=C1C(=O)c2ccccc2C([O-])=C1[n+]1ccccc1	none
O=C1C=CC(=O)N1CCCCCCN1C(=O)C=CC1=O	none (no result: Casp6 inh, FGF22 binding, SIRT5 block)
COc1cccc(CN(C)CC(=O)Nc2ccccc2N2CCOCC2)c1OC	none
CCC(=O)N(C)C[C@@H]1Oc2cc(C#C[C@H](C)O)ccc2S(=O)(=O)N([C@H](C)CO)C[C@H]1C	none (no result: NSD2 HMT inh, UCH37 inh)
CCC(=O)Nc1ccc2c(c1)C(=O)N(C)[C@H]1CC[C@H](CC(=O)N3CCc4ccccc4C3)O[C@H]1CO2	none (no result: NSD2 HMT inh, UCH37 inh)
CCCNC(=O)N1[C@@H]2c3ccc(-c4ccc(OC)cc4)c(=O)n3C[C@H]1[C@H](CO)[C@H]2C(=O)NC1CCC1	none (no result: NSD2 HMT inh, UCH37 inh)
O=C(O)c1cccc(-n2cccc2/C=N/O)c1	NSD2 HMT inh 52.5 (no result: Casp6 inh, FGF22 binding, UCH37 inh, SIRT5 block) | Alpha artifact inactive
C[C@@H]1CN([C@@H](C)CO)C(=O)CCCn2cc(nn2)CO[C@@H]1CN(C)Cc1ccc(-c2ccccc2)cc1	none (no result: NSD2 HMT inh, UCH37 inh)
COc1ccc(Cc2nnc(NC(=O)C3CC(=O)N(c4ccc(OC)cc4)C3)s2)cc1 (stereo not given)	NSD2 HMT inh 72.6 | Alpha artifact inactive
C[C@H](O)C#Cc1cnc2c(c1)C(=O)N([C@@H](C)CO)C[C@@H](C)[C@H](CN(C)C(=O)c1ccncc1)O2	none (no result: NSD2 HMT inh, UCH37 inh)
